Assay [1] concerns MCF7. Kind of assay: Cytotoxicity against human MCF7 cells after 48 hrs by MTT assay. Particulars: MCF7, 48 h. In kind it is functional, cell-based. The gist of the method: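 MCF-7 cells were grown overnight, then treated continuously for 48 h with compounds in DMEM containing 10% FBS. After two PBS washes, cells got 0.5 mg/ml MTT in serum-free DMEM for 4 h. Formazan was solubilized in DMSO and OD read at 570 nm.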

Assay [2] has as its system HepG2. In words: Cytotoxicity against human HepG2 cells after 48 hrs by MTT assay. In kind it is functional, cell-based. Conditions: HepG2, 48 h. Summed up: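 HepG2 kept in MEM with 10% FBS and 1% penicillin/streptomycin at 37 °C, 5% CO2. After overnight growth, cells were exposed continuously to compounds for 48 h in MEM with 10% FBS. They were then PBS-washed and given 0.5 mg/ml MTT in serum-free DMEM for 4 h. Formazan was dissolved in DMSO and read at 570 nm.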
(Formazan colour is commonly taken as a measure of viable cells.)

Assay [3] is described as follows: Cytotoxicity against human SH-SY5Y cells after 48 hrs by MTT assay. In kind it is functional, cell-based. The gist of the method: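 SH-SY5Y, after overnight growth, were exposed continuously to compounds for 48 h in DMEM with 10% FBS. Then PBS washes, 4 h with 0.5 mg/ml MTT in serum-free DMEM, DMSO solubilization of formazan, and OD at 570 nm.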
The test system of assay [4] is MCF7. Kind of assay: Cytotoxicity against human MCF7 cells at 10 uM after 48 hrs by MTT assay. Format: functional, cell-based. Summed up: (§1)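 Percent proliferation inhibition of MCF-7 at a single concentration, taken from a dose-response series. Cells were plated overnight, then compound-treated for 48 h in DMEM + 10% FBS. They were washed with PBS and incubated 4 h with 0.5 mg/ml MTT in serum-free DMEM. Formazan was dissolved in DMSO and read at 570 nm.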

The subject of a further assay is SH-SY5Y. In words: Cytotoxicity against human SH-SY5Y cells at 10 uM after 48 hrs by MTT assay. Format: functional, cell-based. Summed up: (§2)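 SH-SY5Y cells were grown overnight and treated for 48 h at the stated concentration in DMEM/10% FBS, as part of a dose-response series. After PBS washes, cells were incubated 4 h with 0.5 mg/ml MTT in serum-free DMEM. Formazan was dissolved in DMSO and read at 570 nm to give inhibition rate.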

For assay [5], the system named is HepG2. In words: Cytotoxicity against human HepG2 cells at 10 uM after 48 hrs by MTT assay. In kind it is functional, cell-based. The gist of the method: (§3)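 After overnight plating, HepG2 cells (maintained in MEM/10% FBS/1% pen-strep, 37 °C, 5% CO2) were treated at a fixed compound concentration for 48 h in MEM plus 10% FBS. MTT was 0.5 mg/ml in serum-free DMEM for 4 h after PBS washes, with formazan taken up in DMSO. Absorbance at 570 nm gave percent proliferation inhibition, part of a dose-response series.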

Assay [6] deals with MCF7. Kind of assay: Cytotoxicity against human MCF7 cells at 1 uM after 48 hrs by MTT assay. Format: functional, cell-based. Summed up: as §1
A short description of assay [7]: Cytotoxicity against human SH-SY5Y cells at 1 uM after 48 hrs by MTT assay. In kind it is functional. Summed up: as §2
Assay [8] relates to HepG2. Kind of assay: Cytotoxicity against human HepG2 cells at 1 uM after 48 hrs by MTT assay. Format: functional, cell-based. The gist of the method: as §3
The test system of assay [9] is HepG2. In words: Cytotoxicity against human HepG2 cells at 5 uM after 48 hrs by MTT assay. Format: functional. Conditions: HepG2, 48 h. The gist of the method: as §3
The nature of assay [10]: Cytotoxicity against human SH-SY5Y cells at 5 uM after 48 hrs by MTT assay. Format: functional. Summed up:
as §2

Assay [11] deals with MCF7. In words: Cytotoxicity against human MCF7 cells at 5 uM after 48 hrs by MTT assay. Particulars: MCF7, 48 h. In kind it is functional. Summed up:
as §1

Activity calls are given as the source filed them. No cut-off for these calls is given here.

Turning to `O=S(=O)(CCC(F)(Cl)C(F)(F)Cl)c1nc2ccc(Cl)cc2s1` (stereo unspecified), the IC50 worked out at 8.4 µM with MCF7 [1], 6.1 µM in the assay with HepG2 [2] and 6 µM in [3].
Taken in the same sequence, the figures for `Cn1c(SCCC(F)=C(F)F)nc(-c2ccncc2)cc1=O` were more than 120 µM, more than 120 µM and more than 120 µM.
Regarding `CC(=O)O[C@H]1C(=O)[C@@]2(C)[C@H]([C@H](OC(=O)c3ccccc3)[C@]3(O)C[C@H](OC(=O)[C@H](O)[C@@H](NC(=O)c4ccccc4)c4ccccc4)C(C)=C1C3(C)C)[C@]1(OC(C)=O)CO[C@@H]1C[C@@H]2O` [PACLITAXEL], the IC50 came out at 0.032 µM with MCF7 [1] and 0.045 µM in the assay with HepG2 [2].
Take `CC(c1nccs1)C(C#N)(C#N)CCC(F)=C(F)F` (stereo unspecified): the IC50 (in the assay on MCF7 [1]; in the assay on HepG2 [2]; in assay [3]) was more than 120 µM throughout.
`c1ccc2sc(SNC3CCCCC3)nc2c1`: the IC50 in the assay with MCF7 [1] is 89.2 µM; in the assay on HepG2 [2], 55 µM; in assay [3], more than 120 µM.
Taken in the same sequence, the figures for `O=S(=O)(CCC(F)(Cl)C(F)(F)Cl)c1nc2ccccc2s1` (stereo unspecified) were 10.1 µM, 4.5 µM and 4.5 µM.
Consider `[O-][S+](CCC(F)=C(F)F)c1nc2ccccc2s1` (stereo unspecified), for which the IC50 was 8.6 µM in the assay with MCF7 [1], 4.7 µM in the assay with HepG2 [2] and 7 µM in [3].
Taken in the same sequence, the figures for `FC(F)=C(F)CCSc1ncc(Cl)s1` were more than 120 µM, more than 120 µM and more than 120 µM.
`COc1ccc2c(c1OC)C(=O)O[C@@H]2[C@H]1c2c(cc3c(c2OC)OCO3)CCN1C` [NOSCAPINE]: in assay [3], the IC50 came out at 80.3 µM.
As for `[O-][S+](CCC(F)(Cl)C(F)(F)Cl)c1nc2ccccc2s1` (stereo unspecified), the result with MCF7 [4], with SH-SY5Y and with HepG2 [5] was Active. The figures for the IC50 (with MCF7 [1]; in the assay with HepG2 [2]; in assay [3]) were 17.1 µM, 13.5 µM and 41.5 µM, respectively.
`FC(F)=C(F)CCSc1nc2ccccc2o1`: the IC50 (in the assay on MCF7 [1]; with HepG2 [2]; in [3]) was more than 120 µM in each case.
In the case of `CC(=C(C#N)C#N)c1nccs1`, the IC50 in the assay with MCF7 [1] was determined as 110 µM; in the assay with HepG2 [2], 105 µM; in [3] it was 68.8 µM.
Take `[O-][S+](CCC(F)=C(F)F)c1nccs1` (stereo unspecified): the IC50 (in the assay on MCF7 [1]; in the assay on HepG2 [2]; in [3]) was more than 120 µM throughout.
`FC(F)=C(F)CCSc1ccccn1`: the IC50 (in the assay with MCF7 [1]; in the assay with HepG2 [2]; in [3]) was more than 120 µM throughout.
In the case of `N#CC(C#N)(CCC(F)=C(F)F)Cc1nccs1`, the IC50 (in the assay on MCF7 [1]; in the assay with HepG2 [2]; in assay [3]) was more than 120 µM throughout.
For `O=S(=O)(CCC(F)=C(F)F)c1nccs1`, the IC50 (with MCF7 [1]; in the assay with HepG2 [2]; in assay [3]) was more than 120 µM in each case.
On to `FC(F)=C(F)CCSc1ncc(-c2ccncc2)s1`, for which the IC50 (in the assay with MCF7 [1]; in the assay with HepG2 [2]; in [3]) was more than 120 µM throughout.
As to `FC(F)(Cl)C(F)(Cl)CCSc1nc2ccc(Cl)cc2s1` (stereo unspecified), the IC50 (in the assay with MCF7 [1]; with HepG2 [2]; in assay [3]) was more than 120 µM throughout.
Take `O=S(=O)(CCC(F)=C(F)F)c1ccccn1`: the IC50 (in the assay on MCF7 [1]; with HepG2 [2]; in [3]) was more than 120 µM in each case.
Take `O=S(=O)(CCC(F)=C(F)F)c1nc2ccc(OC(F)F)cc2[nH]1`: the IC50 (in the assay with MCF7 [1]; in the assay with HepG2 [2]; in [3]) was more than 120 µM in each case.
On to `FC(F)(Cl)C(F)(Cl)CCSc1nc2ccccc2s1` (stereo unspecified), for which the IC50 (with MCF7 [1]; in the assay with HepG2 [2]; in [3]) was more than 120 µM in each case.
For `O=S(=O)(CCC(F)=C(F)F)c1nc2ccccc2s1`, the inhibition result in the assay with MCF7 [6] and in the assay with HepG2 [8] was “inactive” in each case. For the same molecule, the 50% inhibitory concentration (IC50) stood at 7.2 µM with MCF7 [1], 3.71 µM in the assay with HepG2 [2] and 2.64 µM in assay [3]. Further, 1 µM produced 50% inhibition in [7].
Turning to `N#CC(C#N)Cc1nccs1`, the IC50 (in the assay with MCF7 [1]; with HepG2 [2]; in assay [3]) was more than 120 µM each time.
As to `N#CC(C#N)=Cc1nccs1`, the IC50 (with MCF7 [1]; with HepG2 [2]; in assay [3]) was more than 120 µM throughout.
In the case of `CC(c1nccs1)C(C#N)C#N` (stereo unspecified), the IC50 (in the assay on MCF7 [1]; in the assay on HepG2 [2]; in assay [3]) was more than 120 µM throughout.
In the case of `[O-][S+](CCC(F)(Cl)C(F)(F)Cl)c1nc2ccc(Cl)cc2s1` (stereo unspecified), the inhibition entry in the assay on MCF7 [6] and with HepG2 [8] was “inactive” in each case. The IC50 in the assay on MCF7 [1] was determined as 12.2 µM; with HepG2 [2] it was 6.9 µM; in assay [3] it was 2.1 µM. 1 µM produced 50% inhibition in [7].
On to `c1ccc2sc(SN(C3CCCCC3)C3CCCCC3)nc2c1`, for which the IC50 is more than 120 µM with MCF7 [1], more than 120 µM with HepG2 [2] and 69.1 µM in assay [3].
Consider `[O-][S+](CCC(F)=C(F)F)c1ncc(-c2ccncc2)s1` (stereo unspecified), for which the IC50 (in the assay on MCF7 [1]; in the assay on HepG2 [2]; in assay [3]) was more than 120 µM in each case.
As for `[O-][S+](CCC(F)=C(F)F)c1nc2ccccc2[nH]1` (stereo unspecified), the IC50 (in the assay on MCF7 [1]; in the assay with HepG2 [2]; in [3]) was more than 120 µM throughout.
For `FC(F)=C(F)CCSc1nnc(S)s1`, the IC50 (in the assay on MCF7 [1]; in the assay on HepG2 [2]; in assay [3]) was more than 120 µM each time.
With `O=S(=O)(CCC(F)=C(F)F)c1nc2ccccc2[nH]1`, the IC50 (in the assay with MCF7 [1]; with HepG2 [2]; in assay [3]) was more than 120 µM each time.
Consider `FC(F)=C(F)CCSc1nc2ccccc2[nH]1`, for which the IC50 (with MCF7 [1]; in the assay on HepG2 [2]; in assay [3]) was more than 120 µM in each case.
`c1ccc2sc(SSc3nc4ccccc4s3)nc2c1` [BENZOTHIAZYL DISULFIDE]: the IC50 (in the assay with MCF7 [1]; in the assay with HepG2 [2]; in [3]) was more than 120 µM each time.
Turning to `O=S(=O)(CCC(F)=C(F)F)c1ncc(-c2ccncc2)s1`, the IC50 (in the assay with MCF7 [1]; in the assay with HepG2 [2]; in [3]) was more than 120 µM throughout.
On to `CC(C)(c1nccs1)C(C#N)C#N`, for which the IC50 (with MCF7 [1]; with HepG2 [2]; in [3]) was more than 120 µM in each case.
As to `FC(F)=C(F)CCSc1nc2ccccc2s1`, the half-maximal inhibitory concentration (IC50) (in the assay on MCF7 [1]; in the assay with HepG2 [2]; in assay [3]) was more than 120 µM in each case.
`FC(F)=C(F)CCSc1nccs1`: the IC50 (with MCF7 [1]; with HepG2 [2]; in [3]) was more than 120 µM in each case.
As for `[O-][S+](CCC(F)=C(F)F)c1nc2ccccc2o1` (stereo unspecified), the inhibition at 5 µM in the assay on HepG2 [9] worked out at 60%; in assay [10] it was 60%; with MCF7 [11], 20%. In addition, the IC50 with MCF7 [1] came to 4.5 µM; in the assay on HepG2 [2] it was 5.6 µM; in assay [3], 0.4 µM.
On to `FC(F)=C(F)CCSc1nc2ccc(OC(F)F)cc2[nH]1`, for which the IC50 (in the assay with MCF7 [1]; with HepG2 [2]; in assay [3]) was more than 120 µM in each case.

Usually IC50 stands for the concentration that gives 50% inhibition. A low value points to inhibition by little substance. For orientation: inhibition means the percentage by which the read-out fell short of the control.

The record behind these values is ChEMBL document CHEMBL3414424, “Fluoroalkane thioheterocyclic derivatives and their antitumor activity” (Eur J Med Chem, 2015).
